According to ChEMBL document CHEMBL1153436, “2-Pyridyl P1'-substituted symmetry-based human immunodeficiency virus protease inhibitors (A-792611 and A-790742) with potential for convenient dosing and reduced side effects” (J Med Chem, 2009):

Key:
Rattus norvegicus = assay: Toxicity in Gunn rat assessed as unconjugated-bilirubin level at 250 mg/kg coadministered with ritonavir measured on day 1; type: organism-based; parameters: dose 250 mg/kg; settings: in vivo
Procedure, shortened: (§1)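 Gunn rats (n = 8-10 per arm) dosed orally with compound in 5% ethanol/95% propylene glycol with p-toluenesulfonic acid, together with 50 mg/kg RTV. Plasma was sampled 4 h after the first and second doses. Drug was measured by HPLC and bilirubin […]. Change in bilirubin (mg/dL) reported as mean with SD.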

Serum = assay: Drug level in Gunn rat serum at 250 mg/kg coadministered with ritonavir measured on day 1; type: ADME, organism-based; parameters: dose 250 mg/kg; settings: in vivo; procedure, shortened: as §1
[1] = test system: Human immunodeficiency virus 1; assay: Antiviral activity against wild-type HIV1 pNL4-3 infected in human MT4 cells after 5 days by MTT assay; type: functional, organism-based; settings: Human immunodeficiency virus 1, MT4, 120 h
[2] = test system: Human immunodeficiency virus 1; assay: Antiviral activity against wild-type HIV1 pNL4-3 infected in human MT4 cells after 5 days by MTT assay in presence of 50% human serum; type: functional, organism-based; settings: Human immunodeficiency virus 1, MT4, 120 h
[3] = test system: Human immunodeficiency virus 1; assay: Antiviral activity against HIV1 bearing protease gene with A17 mutation infected in human MT4 cells after 5 days by MTT assay; type: functional, organism-based; settings: Human immunodeficiency virus 1, MT4, 120 h
Procedure, shortened: (§2)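 HIV-1 A17 mutant clone carrying protease mutations L10F, V32I, M46I, I47V, Q58E and I84V, generated by in vitro serial passage under LPV/RTV. EC50 was determined in MT-4 cells. Wild-type reference strain was HIV-1 pNL4-3.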

[4] = test system: Human immunodeficiency virus 1; assay: Fold resistance, ratio of EC50 for HIV1 bearing protease gene with A17 mutation to EC50 for wild-type HIV1 pNL4-3; type: functional; procedure, shortened: as §2
[5] = Half life in Sprague-Dawley rat at 5 mg/kg, iv; type: ADME, organism-based; parameters: dose 5 mg/kg, route intravenous; settings: in vivo
Procedure, shortened: (§3)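 Male Sprague-Dawley-derived rats (n = 3) dosed iv or by oral gavage with 5 mg/mL solutions in 5% dextrose containing 20% ethanol, 30% propylene glycol and methanesulfonic acid equivalents. Plasma was sampled at 10 time points over 8 h, extracted into ethyl acetate/hexane and analysed by reversed-phase HPLC with internal standard. AUC in µg·h/mL.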

[6] = Clearance in Sprague-Dawley rat at 5 mg/kg, iv; type: ADME, organism-based; parameters: dose 5 mg/kg, route intravenous; settings: in vivo; procedure, shortened: as §3
[7] = Oral bioavailability in Sprague-Dawley rat at 5 mg/kg; type: ADME, organism-based; settings: in vivo; procedure, shortened: as §3
[8] = AUC in Sprague-Dawley rat at 5 mg/kg, po; type: ADME, organism-based; parameters: dose 5 mg/kg, route oral; settings: plasma; procedure, shortened: as §3
[9] = AUC in Sprague-Dawley rat at 5 mg/kg, po in presence of ritonavir; type: ADME, organism-based; parameters: dose 5 mg/kg, route oral; settings: plasma; procedure, shortened: as §3
[10] = test system: Human immunodeficiency virus 1; assay: Antiviral activity against HIV1 bearing protease gene with B26 mutation infected in human MT4 cells after 5 days by MTT assay; type: functional, organism-based; settings: Human immunodeficiency virus 1, MT4, 120 h
[11] = test system: Human immunodeficiency virus 1; assay: Antiviral activity against HIV1 bearing protease gene with P25 mutation infected in human MT4 cells after 5 days by MTT assay; type: functional, organism-based; settings: Human immunodeficiency virus 1, MT4, 120 h

With COC(=O)N[C@H](C(=O)N[C@@H](Cc1ccc(-c2ccccn2)cc1)C[C@H](O)[C@H](Cc1ccccc1)NC(=O)[C@@H](N1CCN(Cc2cccc(C)n2)C1=O)C(C)(C)C)C(C)(C)C the Activity (Rattus norvegicus) was 0.233 mg/dL, the Drug uptake (Serum) was 5.83 µg/mL and the EC50 [1] was 13 nM. The EC50 [2] was 62 nM, the EC50 [3] was 15 nM and the “Ratio EC50” value [4] was 1.

COC(=O)N[C@H](C(=O)N[C@@H](Cc1ccc(-c2ccccn2)cc1)C[C@H](O)[C@H](Cc1ccccc1)NC(=O)[C@@H](N1CCN(Cc2ccccc2N)C1=O)C(C)(C)C)C(C)(C)C showed an EC50 [1] of 4 nM, an EC50 [2] of 20 nM and an EC50 [3] of 21 nM. The “Ratio EC50” value [4] was 5, the half-life [5] was 72 min and the clearance [6] was 33.2 mL/min/kg. It also gave a bioavailability [7] of 2.9%, an AUC [8] of 80 ng·h/mL and an AUC [9] of 1250 ng·h/mL.

Work on Cc1cccc(C)c1OCC(=O)N[C@@H](Cc1ccccc1)[C@@H](O)C[C@H](Cc1ccccc1)NC(=O)[C@H](C(C)C)N1CCCNC1=O [LOPINAVIR] yielded an EC50 [10] of 3790 nM, an EC50 [11] of over 10000 nM and an EC50 [2] of 152 nM. For the same compound, the EC50 [3] was 1060 nM and the “Ratio EC50” value [4] was 59.

With COC(=O)N[C@H](C(=O)N[C@@H](Cc1ccc(-c2ccccn2)cc1)[C@@H](O)C[C@H](Cc1ccccc1)NC(=O)[C@@H](N1CCN(Cc2cccc(C(C)(C)O)n2)C1=O)C(C)(C)C)C(C)(C)C the EC50 [1] was 4 nM, the EC50 [2] was 19 nM and the EC50 [3] was 2 nM. For the same compound, the “Ratio EC50” value [4] was under 1, the half-life [5] was 54 min and the clearance [6] was 16.7 mL/min/kg. For the same compound, the bioavailability [7] was 17%, the AUC [8] was 880 ng·h/mL and the AUC [9] was 1820 ng·h/mL.

CC(C)CN(C[C@@H](O)[C@H](Cc1ccccc1)NC(=O)O[C@H]1CO[C@H]2OCC[C@H]21)S(=O)(=O)c1ccc(N)cc1 gave an EC50 [10] of 587 nM, an EC50 [11] of 515 nM and an EC50 [3] of 338 nM.

Work on COC(=O)N[C@H](C(=O)N[C@@H](Cc1ccc(-c2ccccn2)cc1)C[C@H](O)[C@H](Cc1ccccc1)NC(=O)[C@@H](N1CCN(Cc2ccnc3ccccc23)C1=O)C(C)(C)C)C(C)(C)C yielded an EC50 [1] of 4 nM, an EC50 [2] of 19 nM and an EC50 [3] of 2 nM. The “Ratio EC50” value [4] was under 1, the half-life [5] was 66 min and the clearance [6] was 30 mL/min/kg. For the same compound, the bioavailability [7] was 0.6%, the AUC [8] was 20 ng·h/mL and the AUC [9] was 2860 ng·h/mL.

Compound COC(=O)N[C@H](C(=O)N[C@@H](Cc1ccccc1)C[C@H](O)[C@H](Cc1ccccc1)NC(=O)[C@@H](N1CCN(Cc2cccc(C)n2)C1=O)C(C)(C)C)C(C)(C)C has an Activity (Rattus norvegicus) of 0.195 mg/dL, a Drug uptake (Serum) of 18.68 µg/mL and an EC50 [1] of 13 nM. For the same compound, the EC50 [2] was 179 nM, the EC50 [3] was 88 nM and the “Ratio EC50” value [4] was 7.

Compound COC(=O)N[C@H](C(=O)N[C@@H](Cc1ccc(-c2ccccn2)cc1)[C@@H](O)C[C@H](Cc1ccccc1)NC(=O)[C@@H](N1CCN(Cc2ccnc3ccccc23)C1=O)C(C)(C)C)C(C)(C)C has an EC50 [1] of 2 nM, an EC50 [2] of 15 nM and an EC50 [3] of 1 nM. The “Ratio EC50” value [4] was under 1, the half-life [5] was 24 min and the clearance [6] was 33.3 mL/min/kg. It also gave a bioavailability [7] of 1.1%, an AUC [8] of 50 ng·h/mL and an AUC [9] of 3300 ng·h/mL.

For COC(=O)N[C@H](C(=O)N[C@@H](Cc1ccc(-c2ccccn2)cc1)C[C@H](O)[C@H](Cc1ccccc1)NC(=O)[C@@H](N1CCN(Cc2cccc(C)c2)C1=O)C(C)(C)C)C(C)(C)C, the EC50 [1] was 5 nM, the EC50 [2] was 25 nM and the EC50 [3] was 41 nM. For the same compound, the “Ratio EC50” value [4] was 8, the half-life [5] was 84 min and the clearance [6] was 29.3 mL/min/kg. For the same compound, the bioavailability [7] was 0.8%, the AUC [8] was 20 ng·h/mL and the AUC [9] was 2700 ng·h/mL.

COC(=O)N[C@H](C(=O)N[C@@H](Cc1ccc(-c2ccccn2)cc1)[C@@H](O)C[C@H](Cc1ccccc1)NC(=O)[C@@H](N1CCN(Cc2csc(-c3cccnc3)n2)C1=O)C(C)(C)C)C(C)(C)C showed an EC50 [1] of 2 nM, an EC50 [2] of 18 nM and an EC50 [3] of 1 nM. The “Ratio EC50” value [4] was under 1, the half-life [5] was 48 min and the clearance [6] was 46.7 mL/min/kg. For the same compound, the bioavailability [7] was 1.6%, the AUC [8] was 30 ng·h/mL and the AUC [9] was 260 ng·h/mL.

COC(=O)N[C@H](C(=O)N[C@H](Cc1ccc(-c2ccccn2)cc1)C[C@H](O)[C@H](Cc1ccccc1)NC(=O)[C@@H](N1CCN(Cc2csc(C)n2)C1=O)C(C)(C)C)C(C)(C)C gave an EC50 [1] of 3 nM, an EC50 [2] of 15 nM and an EC50 [3] of 12 nM. The “Ratio EC50” value [4] was 4, the half-life [5] was 24 min and the clearance [6] was 31 mL/min/kg. For the same compound, the bioavailability [7] was 5.9%, the AUC [8] was 160 ng·h/mL and the AUC [9] was 1980 ng·h/mL.

Work on COC(=O)N[C@H](C(=O)N[C@@H](Cc1ccccc1)[C@@H](O)CN(Cc1ccc(-c2ccccn2)cc1)NC(=O)[C@@H](NC(=O)OC)C(C)(C)C)C(C)(C)C [ATAZANAVIR] yielded an EC50 [10] of 74 nM, an EC50 [11] of 298 nM and an EC50 [1] of 3 nM. It also gave an EC50 [3] of 250 nM.

In the case of COC(=O)N[C@H](C(=O)NN(Cc1ccccc1)C[C@H](O)[C@H](Cc1ccccc1)NC(=O)[C@@H](N1CCN(Cc2cccc(C)n2)C1=O)C(C)(C)C)C(C)(C)C, the Activity (Rattus norvegicus) is reported as 0.429 mg/dL and the Drug uptake (Serum) is reported as 13.28 µg/mL.
